Source: ChEMBL document CHEMBL4043061, “Potent, Selective, Allosteric Inhibition of Human Plasmin by Sulfated Non-Saccharide Glycosaminoglycan Mimetics” (J Med Chem, 2017)

Columns and labels:
Plasminogen [1] = biological target: T1, Plasminogen (Homo sapiens, UniProt P00747); assay: Allosteric inhibition of full length human plasmin by using chromogenic substrate spectrozyme PL preincubated for 5 mins followed by substrate addition by spectrophotometric method
In short: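 Inhibitor added from 0–20 mM aqueous stocks, or vehicle. After 5 min, Spectrozyme PL added (1 mM stock). Residual activity taken from initial rate of A405 rise. Logistic fit gives IC50, efficacy and Hill slope.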

Plasminogen [2] = biological target: T1, Plasminogen; assay: Binding affinity to human plasmin assessed as loss of intrinsic tryptophan fluorescence at 250 uM by spectrofluorometric method
Coagulation factor XI = Coagulation factor XI (Homo sapiens, UniProt P03951); assay: Inhibition of human F11a by using chromogenic substrate S-2366 preincubated for 5 mins followed by substrate addition by spectrophotometric method
In short: (§1)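 Tris-HCl pH 7.4 buffer (100 mM NaCl, 2.5 mM CaCl2, 0.1% PEG8000, 0.02% Tween80) at 37 °C; factor IXa buffer also held 33% ethylene glycol. Final enzyme: factor Xa 1.09 nM, XIa 0.75 nM, XIIa 10 nM, IXa 250 nM, trypsin 0.145 µg/mL, chymotrypsin […]. Inhibitor from 0–20 mM stock, 5 min preincubation, then substrate. Initial A405 rate, sigmoidal dose–response fit.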

Coagulation factor X = Coagulation factor X (Homo sapiens, UniProt P00742); assay: Inhibition of human F10a by using chromogenic substrate spectrozyme F10a preincubated for 5 mins followed by substrate addition by spectrophotometric method; in short: as §1
Prothrombin = Prothrombin (Homo sapiens, UniProt P00734); assay: Inhibition of human thrombin by using chromogenic substrate spectrozyme TH preincubated for 5 mins followed by substrate addition by spectrophotometric method
In short: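 Thrombin at 6 nM final, 25 °C, in 20 mM Tris-HCl pH 7.4 with 100 mM NaCl, 2.5 mM CaCl2, 0.1% PEG8000, 0.02% Tween80. Inhibitor (0–20 mM stock) or vehicle preincubated 5 min with enzyme. Spectrozyme TH added (1.0 mM stock). Residual activity read as initial rate of A405 increase and fitted to a sigmoidal dose–response curve.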

Coagulation factor XII = biological target: T2, Coagulation factor XII (Homo sapiens, UniProt P00748); assay: Inhibition of human F12a by using chromogenic substrate spectrozyme F12a preincubated for 5 mins followed by substrate addition by spectrophotometric method
T2 sequence (P00748 whole entry): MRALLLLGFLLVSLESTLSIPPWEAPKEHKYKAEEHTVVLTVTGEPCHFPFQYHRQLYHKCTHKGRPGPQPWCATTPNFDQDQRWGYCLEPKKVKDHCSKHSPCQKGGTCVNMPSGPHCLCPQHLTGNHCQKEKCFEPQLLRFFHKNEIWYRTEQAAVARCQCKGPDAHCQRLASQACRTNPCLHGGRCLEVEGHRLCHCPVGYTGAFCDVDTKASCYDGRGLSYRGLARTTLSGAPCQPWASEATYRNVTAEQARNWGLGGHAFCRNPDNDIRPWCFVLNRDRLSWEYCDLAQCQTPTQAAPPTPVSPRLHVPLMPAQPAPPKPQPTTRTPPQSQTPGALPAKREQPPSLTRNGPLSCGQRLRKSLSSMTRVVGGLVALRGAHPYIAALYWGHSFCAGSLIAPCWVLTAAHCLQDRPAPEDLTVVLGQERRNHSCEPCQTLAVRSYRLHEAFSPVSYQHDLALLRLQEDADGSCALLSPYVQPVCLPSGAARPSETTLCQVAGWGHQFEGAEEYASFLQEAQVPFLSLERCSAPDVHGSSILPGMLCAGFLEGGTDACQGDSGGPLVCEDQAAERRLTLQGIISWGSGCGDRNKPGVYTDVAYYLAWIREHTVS

[3] = Inhibition of human trypsin using chromogenic substrate SS-2222 preincubated for 5 mins followed by substrate addition by spectrophotometric method; in short: as §1
[4] = Inhibition of human chymotrypsin using chromogenic substrate spectrozyme Cty preincubated for 5 mins followed by substrate addition by spectrophotometric method; in short: as §1
Coagulation factor IX = Coagulation factor IX (Homo sapiens, UniProt P00740); assay: Inhibition of human F9a by using chromogenic substrate spectrozyme F9a preincubated for 5 mins followed by substrate addition by spectrophotometric method
Plasminogen [5] = biological target: T1, Plasminogen; assay: Binding affinity to human dansyl-EGR-chloromethylketone-plasmin complex assessed as loss of intrinsic tryptophan fluorescence by spectrofluorometric method

T1 sequence (P00747 97-580 limits assumed): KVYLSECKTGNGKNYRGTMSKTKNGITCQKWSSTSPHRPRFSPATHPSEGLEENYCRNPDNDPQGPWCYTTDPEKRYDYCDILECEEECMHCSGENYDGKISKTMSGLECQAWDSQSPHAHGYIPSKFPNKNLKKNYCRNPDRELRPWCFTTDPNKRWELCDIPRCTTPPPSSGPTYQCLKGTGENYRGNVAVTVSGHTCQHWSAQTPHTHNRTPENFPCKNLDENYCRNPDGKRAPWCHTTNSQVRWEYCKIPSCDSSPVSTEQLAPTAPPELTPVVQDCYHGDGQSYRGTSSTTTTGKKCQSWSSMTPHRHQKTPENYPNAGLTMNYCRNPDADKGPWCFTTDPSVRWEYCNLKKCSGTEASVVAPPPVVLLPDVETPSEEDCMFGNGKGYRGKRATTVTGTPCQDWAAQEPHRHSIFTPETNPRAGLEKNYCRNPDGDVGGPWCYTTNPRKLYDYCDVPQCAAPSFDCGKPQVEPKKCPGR
T1 sequence (P00747 581-810 limits assumed): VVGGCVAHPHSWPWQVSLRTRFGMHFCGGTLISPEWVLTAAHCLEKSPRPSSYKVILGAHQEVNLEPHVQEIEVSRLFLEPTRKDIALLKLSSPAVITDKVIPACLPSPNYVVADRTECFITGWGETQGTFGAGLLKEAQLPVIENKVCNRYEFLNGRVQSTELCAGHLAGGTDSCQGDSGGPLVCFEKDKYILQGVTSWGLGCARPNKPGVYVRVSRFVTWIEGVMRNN
Coagulation factor XI, sequence (P03951 19-387 limits assumed): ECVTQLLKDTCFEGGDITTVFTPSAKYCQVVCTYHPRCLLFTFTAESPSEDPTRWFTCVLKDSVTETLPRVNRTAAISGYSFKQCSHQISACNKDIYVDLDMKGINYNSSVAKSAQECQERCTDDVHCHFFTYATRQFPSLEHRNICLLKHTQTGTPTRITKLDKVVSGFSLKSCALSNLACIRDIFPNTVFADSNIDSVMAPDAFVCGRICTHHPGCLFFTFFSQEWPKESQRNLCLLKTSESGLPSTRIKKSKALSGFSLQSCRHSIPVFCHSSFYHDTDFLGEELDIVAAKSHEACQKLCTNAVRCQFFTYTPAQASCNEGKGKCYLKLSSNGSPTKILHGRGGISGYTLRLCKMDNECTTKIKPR
Coagulation factor XI, sequence (P03951 388-625 limits assumed): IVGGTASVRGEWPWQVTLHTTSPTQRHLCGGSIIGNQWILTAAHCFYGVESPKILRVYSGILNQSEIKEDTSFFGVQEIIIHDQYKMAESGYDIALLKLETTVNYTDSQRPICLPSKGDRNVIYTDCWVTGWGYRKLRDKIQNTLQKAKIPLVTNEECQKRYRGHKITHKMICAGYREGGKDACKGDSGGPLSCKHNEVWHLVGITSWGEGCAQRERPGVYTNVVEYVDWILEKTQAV
Coagulation factor X, sequence (P00742 41-179 limits assumed): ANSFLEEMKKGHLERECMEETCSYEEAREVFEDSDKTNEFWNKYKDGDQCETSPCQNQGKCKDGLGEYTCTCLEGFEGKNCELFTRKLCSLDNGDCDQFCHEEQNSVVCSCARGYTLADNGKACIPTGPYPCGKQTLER
Coagulation factor X, sequence (P00742 235-488 limits assumed): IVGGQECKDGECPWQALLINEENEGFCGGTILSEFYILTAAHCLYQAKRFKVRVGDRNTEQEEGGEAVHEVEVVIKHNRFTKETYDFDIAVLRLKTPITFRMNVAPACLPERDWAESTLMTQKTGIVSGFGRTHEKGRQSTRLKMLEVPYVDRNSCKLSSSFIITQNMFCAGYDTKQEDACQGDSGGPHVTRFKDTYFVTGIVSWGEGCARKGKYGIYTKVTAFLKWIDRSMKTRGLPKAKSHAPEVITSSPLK
Coagulation factor IX, sequence (P00740 47-191 limits assumed): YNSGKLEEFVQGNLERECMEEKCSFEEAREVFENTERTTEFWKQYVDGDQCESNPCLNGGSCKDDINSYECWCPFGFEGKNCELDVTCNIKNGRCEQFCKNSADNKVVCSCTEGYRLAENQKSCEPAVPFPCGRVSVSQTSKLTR
Coagulation factor IX, sequence (P00740 227-461 limits assumed): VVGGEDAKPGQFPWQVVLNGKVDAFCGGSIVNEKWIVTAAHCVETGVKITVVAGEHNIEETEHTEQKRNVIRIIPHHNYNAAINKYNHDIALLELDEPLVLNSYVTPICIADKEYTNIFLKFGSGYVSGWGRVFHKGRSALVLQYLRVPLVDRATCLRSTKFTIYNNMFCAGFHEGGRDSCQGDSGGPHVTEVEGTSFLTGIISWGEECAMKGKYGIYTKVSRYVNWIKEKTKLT

Row | Compound | IC50 (Plasminogen [1]) | further results
1 | O=c1cc(-c2ccc(OS(=O)(=O)O)cc2)oc2cc(OS(=O)(=O)O)cc(OCCCCOc3cc(OS(=O)(=O)O)cc4oc(-c5ccc(OS(=O)(=O)O)cc5)cc(=O)c34)c12 | 282 µM | –
2 | O=c1cc(-c2ccc(OS(=O)(=O)O)cc2)oc2cc(OS(=O)(=O)O)cc(OC/C=C/COc3cc(OS(=O)(=O)O)cc4oc(-c5ccc(OS(=O)(=O)O)cc5)cc(=O)c34)c12 | 121 µM | Kd (Plasminogen [2]): 3.6 µM
3 | O=c1c(O)c(-c2ccc(O)c(O)c2)oc2cc(O)cc(OCc3ccc(COc4cc(O)cc5oc(-c6ccc(O)c(O)c6)c(O)c(=O)c45)cc3)c12 | 116 µM | IC50 (Coagulation factor XI): 208 µM; IC50 (Coagulation factor X): 212 µM; IC50 (Prothrombin): 267 µM
4 | O=c1cc(-c2ccc(OS(=O)(=O)O)cc2)oc2cc(OS(=O)(=O)O)cc(OCc3ccc(-c4ccc(COc5cc(OS(=O)(=O)O)cc6oc(-c7ccc(OS(=O)(=O)O)cc7)cc(=O)c56)cc4)cc3)c12 | 47 µM | –
5 | O=c1c(OS(=O)(=O)O)c(-c2ccc(OS(=O)(=O)O)c(OS(=O)(=O)O)c2)oc2cc(OS(=O)(=O)O)cc(OCc3cccc(COc4cc(OS(=O)(=O)O)cc5oc(-c6ccc(OS(=O)(=O)O)c(OS(=O)(=O)O)c6)c(OS(=O)(=O)O)c(=O)c45)n3)c12 | 231 µM | –
6 | O=c1c(OS(=O)(=O)O)c(-c2ccc(OS(=O)(=O)O)c(OS(=O)(=O)O)c2)oc2cc(OS(=O)(=O)O)cc(OCc3cccc(COc4cc(OS(=O)(=O)O)cc5oc(-c6ccc(OS(=O)(=O)O)c(OS(=O)(=O)O)c6)c(OS(=O)(=O)O)c(=O)c45)c3)c12 | 73 µM | –
7 | O=c1cc(-c2ccc(OS(=O)(=O)O)cc2)oc2cc(OS(=O)(=O)O)cc(OCc3cccc(COc4cc(OS(=O)(=O)O)cc5oc(-c6ccc(OS(=O)(=O)O)cc6)cc(=O)c45)c3)c12 | 34 µM | –
8 | O=c1c(OS(=O)(=O)O)c(-c2ccc(OS(=O)(=O)O)c(OS(=O)(=O)O)c2)oc2cc(OS(=O)(=O)O)cc(OCc3ccc(COc4cc(OS(=O)(=O)O)cc5oc(-c6ccc(OS(=O)(=O)O)c(OS(=O)(=O)O)c6)c(OS(=O)(=O)O)c(=O)c45)cc3)c12 | – | IC50 (Coagulation factor XII): > 1000 µM; IC50 [3]: > 440 µM; IC50 (Coagulation factor XI): 180 µM; IC50 [4]: 196 µM; IC50 (Coagulation factor X): 505 µM; IC50 (Prothrombin): 156 µM; IC50 (Coagulation factor IX): > 2000 µM
9 | O=c1cc(-c2ccc(OS(=O)(=O)O)cc2)oc2cc(OS(=O)(=O)O)cc(OCCOc3cc(OS(=O)(=O)O)cc4oc(-c5ccc(OS(=O)(=O)O)cc5)cc(=O)c34)c12 | 71 µM | –
10 | O=c1cc(-c2ccc(OS(=O)(=O)O)cc2)oc2cc(OS(=O)(=O)O)cc(OCc3ccc(COc4cc(OS(=O)(=O)O)cc5oc(-c6ccc(OS(=O)(=O)O)c(OS(=O)(=O)O)c6)c(OS(=O)(=O)O)c(=O)c45)cc3)c12 | 14 µM | –
11 | O=c1cc(-c2ccc(OS(=O)(=O)O)cc2)oc2cc(OS(=O)(=O)O)cc(OCCCOc3cc(OS(=O)(=O)O)cc4oc(-c5ccc(OS(=O)(=O)O)cc5)cc(=O)c34)c12 | > 1000 µM | –
12 | O=c1cc(-c2ccc(OS(=O)(=O)O)cc2)oc2cc(OS(=O)(=O)O)cc(OCc3ccc(COc4cc(OS(=O)(=O)O)cc5oc(-c6ccc(OS(=O)(=O)O)cc6)cc(=O)c45)cc3)c12 | 34 µM | –
13 | Cc1cc(COc2cc(OS(=O)(=O)O)cc3oc(-c4ccc(OS(=O)(=O)O)cc4)cc(=O)c23)c(C)cc1COc1cc(OS(=O)(=O)O)cc2oc(-c3ccc(OS(=O)(=O)O)cc3)cc(=O)c12 | 20 µM | Kd (Plasminogen [2]): 1.9 µM; Kd (Plasminogen [5]): 5.4 µM
14 | O=c1c(OS(=O)(=O)O)c(-c2ccc(OS(=O)(=O)O)c(OS(=O)(=O)O)c2)oc2cc(OS(=O)(=O)O)cc(OCc3ccc(-c4ccc(COc5cc(OS(=O)(=O)O)cc6oc(-c7ccc(OS(=O)(=O)O)c(OS(=O)(=O)O)c7)c(OS(=O)(=O)O)c(=O)c56)cc4)cc3)c12 | 37 µM | –
15 | Cc1cc(COc2cc(OS(=O)(=O)O)cc3oc(-c4ccc(OS(=O)(=O)O)c(OS(=O)(=O)O)c4)c(OS(=O)(=O)O)c(=O)c23)c(C)cc1COc1cc(OS(=O)(=O)O)cc2oc(-c3ccc(OS(=O)(=O)O)c(OS(=O)(=O)O)c3)c(OS(=O)(=O)O)c(=O)c12 | 6.5 µM | Kd (Plasminogen [2]): 1 µM
16 | O=c1cc(-c2ccc(OS(=O)(=O)O)cc2)oc2cc(OS(=O)(=O)O)cc(OCc3cccc(COc4cc(OS(=O)(=O)O)cc5oc(-c6ccc(OS(=O)(=O)O)cc6)cc(=O)c45)n3)c12 | 42 µM | –
